SMARCA2 act: SMARCA2 function activation, primary screen; MG213 cells, MMTV-luciferase reporter, dexamethasone, overnight; 370,000 tested, 1% active; activation, % at 9.1 µM; in the data active = activation above about 7.8%;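 also: 0% = vehicle wells and 100% = reference activator wells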
ATG4B inhibitor: ATG4B (human) cysteine protease inhibition | ATG4B cleavage of LC3-PLA2, NBD-HPC fluorescence, 1 h | inhibition, % at 8.33 µM | 340,000 tested, 0.51% active; in the data active = inhibition above about 40%
Target sequence (Q9Y4P1 whole entry, looked up): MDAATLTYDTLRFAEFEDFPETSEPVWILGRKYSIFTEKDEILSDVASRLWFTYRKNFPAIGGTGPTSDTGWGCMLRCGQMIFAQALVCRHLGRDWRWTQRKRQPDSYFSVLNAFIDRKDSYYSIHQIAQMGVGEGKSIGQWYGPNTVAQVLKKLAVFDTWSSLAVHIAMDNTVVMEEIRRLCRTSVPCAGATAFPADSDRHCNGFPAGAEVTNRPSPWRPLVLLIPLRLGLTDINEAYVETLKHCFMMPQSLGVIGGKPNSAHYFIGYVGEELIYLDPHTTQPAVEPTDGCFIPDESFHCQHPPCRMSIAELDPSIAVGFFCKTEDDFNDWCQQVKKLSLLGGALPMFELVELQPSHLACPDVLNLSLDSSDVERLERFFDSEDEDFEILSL
MC4R antag cAMP: antagonists of human melanocortin 4 receptor (MC4R); inhibition, % at 6.5 µM; AID 540295; P32245; 360,000 tested, 0.48% active; MC4R-expressing cells, MTII-stimulated cAMP, LANCE TR-FRET;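 active = inhibition above its plate's cutoff, the mean of tested wells on that plate plus 3 SD, cut at about 29% in these data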;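 also: 0% = Melanotan II alone and 100% = Melanotan II plus saturating MCL0020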
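Assay system: human MC4R-expressing U2OS cells; reagent: Melanotan II stimulation of cells; dosing: 6.5 µM single dose; timing: compound 30 min, challenge 1 h, detection 1 h; signal: TR-FRET cAMP assay; replicates: one well per compound, no replicates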
MPTP block: inhibitors of mitochondrial permeability transition pore; isolated mouse mitochondria, Ca2+ swelling absorbance, 30 min; inhibition, % at 10 µM; 360,000 tested, 1.4% active; AID 602449;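 active = inhibition of 50% or more, scaled per plate between neutral and stimulator controls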;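 also: 0% = DMSO wells given calcium and 100% = 1 mM EGTA wells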
MC4R ag barr: activates human MC4R beta-arrestin recruitment. P32245. 360,000 tested, 0.98% active. U2OS MC4R beta-arrestin complementation, luminescence; percent of melanotan II response, DMSO zero. activation, % at 8.9 µM;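 active = activation above a per-plate cutoff, the mean activation of sample wells on that plate plus 3 SD, cut at about 8% in these data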
SMARCA2 act conf: SMARCA2 activation, confirmation screen. shares compounds with SMARCA2 act. MG213 cells, MMTV-luciferase with dexamethasone, luminescence, overnight; MG213 cells expressing E1A, Rb sequestered; DMSO wells 0%, reference activator 100%. activation, % at 9.1 µM. 3,500 tested, 30% active. AID 652260;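 active = activation above its plate's cutoff, the mean activation of tested wells plus 3 SD, cut at about 7.9% in these data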
GAL4-VP16 Luc: activates GAL4-VP16 luciferase, flagging SMARCA2 activator hits; activation, % at 9.1 µM; 3,500 tested, 41% active; shares compounds with SMARCA2 act; HEK293 GAL4-VP16 pG5luc reporter, luciferase luminescence; scaled: DMSO wells 0%, SAHA wells 100%;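 active = activation above the solvent-only control well mean plus 3 SD, averaged across control plates, cut at about 5.2% in these data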
* marks the source's active call; other numbers are inactive results; . = no result given. Sampled rows, rich in hits. Any-hit rate of the full collection: about 4.1%.

SMILES | SMARCA2 act | ATG4B inhibitor | MC4R antag cAMP | MPTP block | MC4R ag barr | SMARCA2 act conf | GAL4-VP16 Luc
O=C1N/C(=N/N=C/c2ccco2)SC1Cc1ccccc1 (stereo unspecified) | -1 | 1 | 7 | 1 | -2 | . | .
O=c1oc2ccccc2cc1-c1cn2cccnc2n1 | 7 | -7 | -1 | 0 | 1 | . | .
N#Cc1ccc(NC(=O)OC2CCC23CCC(c2ccccc2)CC3)cc1 (stereo unspecified) | -3 | . | . | . | . | . | .
Cc1cc(/C(N)=N/OC(=O)c2ccccc2Cl)no1 | 8.6* | -2 | -4 | 1 | 1 | 12* | 11*
Cn1cc([N+](=O)[O-])c(C(=O)Nc2ccc(-c3nc4ccccc4[nH]3)cc2)n1 | 9.8* | -4 | 1 | 2 | -3 | 11* | 7.6*
Cc1nc(NC(=O)/C=C/c2ccccc2)sc1C(=O)N(C)C | 10* | -8 | 1 | 0 | -1 | 3 | 6.2*
COc1cccc(NC(=O)CN2C(=O)c3cccnc3Oc3ccc(Cl)cc32)c1 | 8.3* | 0 | 9 | 0 | -1 | 1 | 0
O=C(Nc1ccccc1)OCCN1C(=O)CCC12CCC(c1ccccc1)CC2 (stereo unspecified) | -2 | . | . | . | . | . | .
O=C(Nc1ccc(F)c(Cl)c1)c1ccccc1 | 3 | -3 | -2 | -1 | -1 | . | .
N#CC1=C(N)NC(SCc2ccc(Cl)cc2)=C(C#N)C12CCCCC2 | -2 | 4 | 11 | 16 | 0 | . | .
Oc1c(Br)cc(/C=N/Nc2ccc(Cl)nn2)cc1Br | -2 | 13 | 7 | -1 | 0 | . | .
COc1cc(SC)ccc1C(=O)Nc1ccc(C)cc1C | 8.1* | -6 | . | 1 | . | 13* | 14*
Cc1ccc2c(COC(=O)C3=COCCO3)cc(=O)oc2c1 | 8.5* | 7 | 9 | 2 | 0 | 0 | 8.4*
COc1cc(-n2c(C)nc3cc(C(=O)N4CCN(C(C)=O)CC4)ccc32)cc(OC)c1OC | -3 | . | . | . | . | . | .
CC(C)=C(C#N)c1nc2ccccc2s1 | 3 | 2 | -3 | 0 | 0 | . | .
CC(/C=N/NC(=O)c1cccs1)=C\c1ccco1 | 9.2* | -2 | -2 | 2 | -3 | 9.3* | 12*
COC(=O)[C@]12C[C@H](CC(=O)NCc3cccs3)C(=O)N(Cc3cccc4ccccc34)C1=C[C@H](C(C)C)O[C@@H]2C1CC1 | -3 | . | . | . | . | . | .
COc1ccccc1/C=C/c1nc2ccccc2c(=O)o1 | 10* | 4 | 4 | 0 | -1 | 5 | 12*
COc1ccccc1-c1cc(C(F)(F)F)nc(N2CCCCC2)n1 | 0 | 3 | 3 | 5 | -1 | . | .
CC1CCCN(C(=O)COC(=O)c2ccc3[nH]c4c(c3c2)CCCC4)C1 (stereo unspecified) | 8.1* | 0 | 10 | 5 | -3 | 4 | 4
COc1ccc(C2C(C(=O)N3CCC(C)CC3)CC(=O)N2c2ccc(OC)cc2)cc1 (stereo unspecified) | -3 | . | . | . | . | . | .
O=C(CNC(=O)c1ccccc1)Nc1cccc(C(F)(F)F)c1 | -4 | 4 | 8 | 4 | 0 | . | .
COC(=O)Cc1ccc(NC(=O)c2ccc3c(c2)C(=O)N(Cc2ccco2)C3=O)cc1 | -1 | 5 | 11 | -2 | 5 | . | .
O=C1c2cccc3cccc(c23)C(=O)N1c1cccnc1 | 8.5* | -3 | -12 | 0 | -3 | -1 | 1
COc1cccc2c(N/N=C/c3ccccc3)cc(C)nc12 | 5 | -6 | -7 | 1 | -1 | . | .
SMILES | SMARCA2 act | ATG4B inhibitor | MC4R antag cAMP | MPTP block | MC4R ag barr | SMARCA2 act conf | GAL4-VP16 Luc
CCCOc1ccc(N2C(=O)CC(SCCN)C2=O)cc1 (stereo unspecified) | 10* | -6 | -2 | 0 | 0 | 7.9* | 6.6*
O=C(NCCSc1ccccc1)c1ccccc1Cl | 8.7* | 4 | 4 | 0 | 1 | 8.7* | 8.8*
Cc1nc2c(C(=O)NCCC(C)C)c[nH]n2c(=O)c1Cl | 9.5* | 17 | 10 | -3 | 1 | 0 | 2
COc1ccc(C2/C(=C(/O)c3ccc(C)cc3)C(=O)C(=O)N2c2ccccn2)cc1 (stereo unspecified) | 1 | 0 | -1 | 1 | 0 | . | .
O=C1N(CCCO)CCC12CCCCC2 | -4 | . | . | . | . | . | .
Cc1ccc(C(=O)CCNc2cccc(Br)c2)o1 | 8.8* | 0 | 0 | -3 | 1 | 2 | 1
CN1c2ccsc2/C(=N/Nc2ccc(F)cc2)CS1(=O)=O | 9.4* | -1 | 7 | 1 | -1 | 8.1* | 6.5*
COc1cc(C(=O)N=c2sc3c(C)ccc(OC)c3n2C)cc(OC)c1OC | -3 | 1 | -4 | 2 | -2 | . | .
CCCCCOC(=O)NCC(O)c1ccccc1 (stereo unspecified) | 13* | -3 | 4 | -1 | -2 | 8 | 11*
CCC(=O)Oc1ccc2oc(=O)cc(C)c2c1 | 13* | 1 | -1 | 1 | -4 | -1 | 0
COc1cccc(-c2nnc(SCc3cccnc3)o2)c1 | 10* | 3 | 10 | 0 | -2 | 6 | 6.6*
CCCCCCCCN1C(=O)N2Cc3ccccc3C2CS1(=O)=O (stereo unspecified) | -1 | . | . | . | . | . | .
CNC(=O)c1ccccc1C1(O)c2ccccc2CCc2ccccc21 | -1 | . | . | . | . | . | .
Cc1ccc(C(=O)N2CCC[C@@H]2C(=O)N2CCC[C@H]2C(=O)NCc2ccccc2)cc1 | -5 | . | . | . | . | . | .
O=C(NC1CCCC1)c1cc2nc(-c3ccccc3)cc(-c3ccccc3)n2n1 | -1 | -8 | 11 | 2 | -1 | . | .
CCn1c(/C=C/c2ccccc2)nc2ccccc21 | 9.2* | 6 | 9 | -2 | -1 | 11* | 11*
CCCn1c(O)c(/C=C2\C=NN=C2c2ccccc2)sc1=S | -1 | 1 | 7 | 21 | 2 | . | .
CN(C(=O)C1CCN(c2cncnc2)CC1)C1CCCCC1 | 3 | . | . | . | . | . | .
CCC(C)NC(=O)CNc1nnnn1-c1ccccc1 (stereo unspecified) | -1 | . | . | . | . | . | .
C/C(=N\NC(=O)c1c(Cl)c(C)nn1C)c1ccc(NC(=O)c2ccncc2)cc1 | -4 | -6 | 1 | -1 | -1 | . | .
COc1cc(/C=N/Nc2ccccc2)ccc1OC(=O)c1cccs1 | 9.7* | 1 | . | . | . | 3 | 3

Screening results: PubChem, several laboratories
